According to ChEMBL document CHEMBL3994609, “Model-Based Discovery of Synthetic Agonists for the Zn2+-Sensing G-Protein-Coupled Receptor 39 (GPR39) Reveals Novel Biological Functions” (J Med Chem, 2017):
The source made the active and inactive calls. The rule behind the calls is not given here.

Assays:
[1] = Intrinsic clearance in human liver microsomes assessed per mg protein at 3 uM measured after 45 mins by LC-MS/MS analysis; assay type: ADME, microsome; details: read-out: CLH
[2] = system: Primary gastric mucosal cell; experiment: Induction of CGRP-induced somatostatin release in primary gastric mucosal cells isolated from GPR39 deficient C57BL/6 mouse at 1 uM in presence of 10 uM of Zn2+ measured after 4 hrs by radioimmunoassay; assay type: functional, cell-based
How it was run: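 Primary gastric mucosal cells from GPR39-KO mice, day after preparation, exposed to ligands (1 μM, 10 μM Zn2+) in triplicate for 4 h; supernatant somatostatin measured by in-house RIA and expressed as percent of medium-alone secretion; 10 nM CGRP used as a comparator stimulus; n=2.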

[3] = target: Neuromedin-U receptor 2 (Homo sapiens) (UniProt Q9GZQ4); experiment: Agonist activity at human NMU2 receptor assessed as myo-[2-3H]inositol phosphate accumulation measured after 75 mins by scintillation proximity assay; assay type: functional
[4] = target: C-C chemokine receptor type 5 (Macaca mulatta) (UniProt P61813); experiment: Agonist activity at full length rhesus monkey CCR5 assessed as myo-[2-3H]inositol phosphate accumulation measured after 75 mins by scintillation proximity assay; assay type: functional
[5] = target: T1, C-C chemokine receptor type 1 (Homo sapiens) (UniProt P32246); experiment: Agonist activity at full length human CCR1 assessed as myo-[2-3H]inositol phosphate accumulation measured after 75 mins by scintillation proximity assay; assay type: functional
T1 sequence (whole entry): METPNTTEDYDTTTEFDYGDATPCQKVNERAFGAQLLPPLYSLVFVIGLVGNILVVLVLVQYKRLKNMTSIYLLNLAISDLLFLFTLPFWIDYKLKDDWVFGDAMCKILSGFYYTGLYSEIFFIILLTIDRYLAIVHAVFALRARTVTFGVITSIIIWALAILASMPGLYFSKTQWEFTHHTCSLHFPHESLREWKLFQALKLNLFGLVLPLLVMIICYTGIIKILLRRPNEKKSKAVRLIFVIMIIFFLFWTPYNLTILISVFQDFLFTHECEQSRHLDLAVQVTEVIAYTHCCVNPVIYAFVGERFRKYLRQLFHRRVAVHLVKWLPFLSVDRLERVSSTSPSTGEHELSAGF

[6] = system: Plasma; experiment: Drug uptake in mouse plasma at 30 to 60 mg/kg, po administered via gavage measured after 30 to 240 mins by LC-MS/MS analysis; assay type: ADME, organism-based; details: in vivo
How it was run: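 Mice dosed orally at 30 mg/kg and 60 mg/kg; plasma compound concentration followed from 30 to 240 min.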

[7] = system: Pancreatic islet; experiment: Induction of glucose-stimulated insulin release in mouse pancreatic islets at 1 uM pretreated for 24 hrs followed by glucose addition measured after 30 mins; assay type: functional, cell-based
How it was run: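 Islets isolated from GPR39-deficient mice and wild-type littermates on five independent days, 2 to 3 mice per day; insulin secretion measured with vehicle or 1 μM compound.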

[8] = target: T2, G-protein coupled receptor 39 (Homo sapiens) (UniProt O43194); experiment: (§1) Agonist activity at GPR39 (unknown origin) expressed in COS7 cells co-expressing Galphas assessed as increase in intracellular cAMP level in presence of 3 uM Zn2+ measured after 30 mins by chemiluminescence assay; assay type: functional, cell-based
T2 sequence (whole entry): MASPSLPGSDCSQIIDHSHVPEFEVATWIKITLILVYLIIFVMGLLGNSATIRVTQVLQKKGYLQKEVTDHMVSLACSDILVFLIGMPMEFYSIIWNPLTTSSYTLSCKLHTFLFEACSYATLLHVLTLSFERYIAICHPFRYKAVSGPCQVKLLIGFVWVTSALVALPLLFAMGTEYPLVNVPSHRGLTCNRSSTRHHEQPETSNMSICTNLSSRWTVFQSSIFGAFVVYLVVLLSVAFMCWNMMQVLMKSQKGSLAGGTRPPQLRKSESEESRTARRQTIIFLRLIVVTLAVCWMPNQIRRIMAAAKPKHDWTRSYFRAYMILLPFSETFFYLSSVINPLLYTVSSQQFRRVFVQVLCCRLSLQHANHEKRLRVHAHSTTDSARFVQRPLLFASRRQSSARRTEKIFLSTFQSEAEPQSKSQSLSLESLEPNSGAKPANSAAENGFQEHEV

[9] = target: T3, G-protein coupled receptor 39 (Homo sapiens, UniProt O43194); experiment: as §1; assay type: functional, cell-based
T3 sequence (O43194 whole entry): T2 sequence (whole entry)

[10] = target: Neuromedin-U receptor 2 (Homo sapiens) (UniProt Q9GZQ4); experiment: Agonist activity at human NMU2 receptor assessed as myo-[2-3H]inositol phosphate accumulation in presence of 10 uM Zn2+ measured after 75 mins by scintillation proximity assay; assay type: functional
[11] = Increase in CGRP-induced somatostatin release in primary gastric mucosal cells isolated from GPR39 deficient C57BL/6 mouse at 1 uM in presence of 10 uM of Zn2+ measured after 4 hrs by radioimmunoassay relative to control; assay type: functional, Primary gastric mucosal cell; details: in the assay text read “C57BL/6 mouse” for “GPR39 deficient C57BL/6 mouse”
[12] = Half life in human liver microsomes at 3 uM measured by LC-MS/MS analysis; assay type: ADME, microsome
[13] = target: T4, G-protein coupled receptor 39 (Mus musculus, UniProt Q5U431); experiment: Agonist activity at mouse GPR39 expressed in HEK293 cells co-expressing Galphaq assessed as myo-[2-3H]inositol phosphate accumulation in presence of 10 uM Zn2+ measured after 75 mins by scintillation proximity assay; assay type: functional, cell-based
T4 sequence (Q5U431 whole entry): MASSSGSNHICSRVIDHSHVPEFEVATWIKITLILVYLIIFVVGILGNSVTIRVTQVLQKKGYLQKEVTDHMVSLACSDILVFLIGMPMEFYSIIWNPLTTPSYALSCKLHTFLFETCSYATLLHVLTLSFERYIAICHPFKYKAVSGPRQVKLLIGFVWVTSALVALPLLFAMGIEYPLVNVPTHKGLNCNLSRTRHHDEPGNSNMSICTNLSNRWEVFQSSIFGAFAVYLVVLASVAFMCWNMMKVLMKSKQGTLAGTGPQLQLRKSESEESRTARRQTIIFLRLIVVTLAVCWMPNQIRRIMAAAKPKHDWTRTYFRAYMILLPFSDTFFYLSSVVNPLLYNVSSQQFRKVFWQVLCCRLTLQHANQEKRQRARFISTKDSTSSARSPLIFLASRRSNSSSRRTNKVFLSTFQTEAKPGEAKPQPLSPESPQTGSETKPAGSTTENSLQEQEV

[14] = target: T5, G-protein coupled receptor 39 (Mus musculus) (UniProt Q5U431); experiment: Agonist activity at GPR39 in primary gastric mucosal cells isolated from C57BL/6 mouse assessed as myo-[2-3H]inositol phosphate accumulation in presence of 10 uM Zn2+ measured after 75 mins by scintillation proximity assay; assay type: functional
T5 sequence (whole entry): T4 sequence (Q5U431 whole entry)
How it was run: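 Primary murine gastric mucosal cell cultures stimulated with ligand plus 10 μM Zn2+; inositol phosphate turnover read out as for the transfected-cell IP accumulation assay.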

[15] = target: T1, C-C chemokine receptor type 1 (Homo sapiens); experiment: Agonist activity at full length human CCR1 assessed as myo-[2-3H]inositol phosphate accumulation in presence of 10 uM Zn2+ measured after 75 mins by scintillation proximity assay; assay type: functional
[16] = target: Growth hormone secretagogue receptor type 1 (Homo sapiens) (UniProt Q92847); experiment: Agonist activity at human ghrelin receptor ([…]) assessed as myo-[2-3H]inositol phosphate accumulation measured after 75 mins by scintillation proximity assay; assay type: functional
[17] = target: T2, G-protein coupled receptor 39 (Homo sapiens); experiment: Agonist activity at GPR39 (unknown origin) expressed in COS7 cells co-expressing Galphas assessed as increase in intracellular cAMP level measured after 30 mins by chemiluminescence assay; assay type: functional, cell-based

Chain of Neuromedin-U receptor 2 (Homo sapiens) (Q9GZQ4 whole entry): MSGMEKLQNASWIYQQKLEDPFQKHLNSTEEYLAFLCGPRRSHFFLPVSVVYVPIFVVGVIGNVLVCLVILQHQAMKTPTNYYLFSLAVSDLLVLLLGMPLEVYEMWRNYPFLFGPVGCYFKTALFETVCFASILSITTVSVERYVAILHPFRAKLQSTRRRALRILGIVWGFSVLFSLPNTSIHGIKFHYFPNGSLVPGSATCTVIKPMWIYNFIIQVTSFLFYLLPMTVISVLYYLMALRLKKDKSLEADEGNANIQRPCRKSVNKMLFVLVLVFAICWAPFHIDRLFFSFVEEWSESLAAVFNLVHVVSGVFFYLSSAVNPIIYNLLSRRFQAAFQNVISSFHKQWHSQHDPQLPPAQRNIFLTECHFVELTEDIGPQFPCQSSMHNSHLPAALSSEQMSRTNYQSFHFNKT
Chain of Growth hormone secretagogue receptor type 1 (Homo sapiens) (Q92847 whole entry): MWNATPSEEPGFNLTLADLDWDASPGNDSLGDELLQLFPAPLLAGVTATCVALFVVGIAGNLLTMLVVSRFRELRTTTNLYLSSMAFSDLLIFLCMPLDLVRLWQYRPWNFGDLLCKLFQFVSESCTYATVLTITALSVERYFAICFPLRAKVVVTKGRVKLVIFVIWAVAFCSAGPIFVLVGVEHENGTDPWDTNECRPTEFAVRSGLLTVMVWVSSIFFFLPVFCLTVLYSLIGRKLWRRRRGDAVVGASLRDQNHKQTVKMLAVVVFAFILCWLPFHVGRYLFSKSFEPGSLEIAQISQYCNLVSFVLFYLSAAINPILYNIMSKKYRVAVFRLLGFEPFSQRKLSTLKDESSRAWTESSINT

Compound: Cc1nn(-c2ncnc3nc[nH]c23)c2c1C(c1ccc(F)cc1Cl)CC(=O)N2 (configuration not stated)
- microsomal CLint at 3 µM [1]: 23.7 µL/min/mg
- Activity [2]: inactive
- Activity [3]: inactive
- Activity [4]: inactive
- Activity [5]: inactive
- Drug uptake [6]: Active
- Activity [7]: inactive
- Activity [8]: Dose-dependent effect
- EC50 [9]: 17 nM
- Activity [10]: inactive
- Activity [11]: 53%
- half-life at 3 µM [12]: 58 min
- EC50 [13]: 5 nM
- Activity [14]: Dose-dependent effect
- Activity [15]: inactive
- Activity [16]: inactive
- Activity [17]: inactive
